The values below come from ChEMBL document CHEMBL5316274 (J Med Chem, 2023).

SMILES strings stand for the structures. Activity calls are given as the source filed them. No cut-off for these calls is given here.

The subject of assay [1] is Mus musculus. Description: Antinociceptive activity in Swiss Webster mouse assessed as increase in latency to tail withdrawal at 10 mg/kg, sc observed for 20 mins by warm water tail immersion assay. It counts as functional, organism-based. The essentials: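 Male Swiss-Webster mice (23–35 g, 7–8 weeks), n = 5. Compound given 10 mg/kg s.c. at time 0. Tail-flick latency is measured in 56 ± 0.1 °C water and expressed as % maximum possible effect against saline vehicle.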

Assay [2] deals with T1, Mu-type opioid receptor (Mus musculus, UniProt P42866). Description: Binding affinity to mouse mu opioid receptor expressed in CHO cell membrane assessed as inhibition constant incubated for 1.5 hrs by competitive radioligand binding assay. The assay is classed as cell membranes.
The target in assay [3] is Kappa-type opioid receptor (Mus musculus, UniProt P33534). Description: Binding affinity to mouse kappa opioid receptor expressed in CHO cell membrane assessed as inhibition constant incubated for 1.5 hrs by competitive radioligand binding assay. The assay is classed as cell membranes.
For assay [4], the target named is T1, Mu-type opioid receptor. Description: Binding affinity to mouse mu opioid receptor expressed in CHO cell membrane assessed as [35S]GTPgammaS binding incubated for 1.5 hrs by liquid scintillation counter analysis. It counts as cell membranes. The essentials:
(§1)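 MOR [35S]GTPγS functional assay in MOR-CHO membranes (Bmax about 2.5–4 pmol/mg). Efficacy is expressed as % of the maximal stimulation by full agonist DAMGO.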
(GTPγS is a poorly hydrolysed GTP analogue; its binding reports G protein activation.)

The target in assay [5] is Mu-type opioid receptor (Mus musculus) (UniProt P42866). Description: Binding affinity to mouse mu opioid receptor expressed in CHO cell membrane assessed as stimulation of [35S]-GTPgammaS binding by measuring maximal efficacy incubated for 1.5 hrs by scintillation spectroscopy analysis relative DAMGO. The assay is classed as cell membranes. In short, it runs like this: as §1

The subject of assay [6] is Mus musculus. Description: Effect of compound on chronic morphine pelleted Swiss Webster mouse model assessed as decrease in wet-dog shake symptom at 1 mg/kg, sc and measured for 20 mins by withdrawal assay. The assay is classed as functional, organism-based. In short, it runs like this:
(§2)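 Male Swiss-Webster mice made dependent with chronic morphine pellets. Compound is injected and wet-dog shakes, paw tremors and jumps are counted over 20 min after each injection.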

Assay [7] deals with Mus musculus. Description: Effect of compound on chronic morphine pelleted Swiss Webster mouse model assessed as decrease in jump symptom at 1 mg/kg, sc and measured for 20 mins by withdrawal assay. The assay is classed as functional, organism-based. The essentials:
as §2

Assay [8] relates to Mus musculus. Description: Effect of compound on chronic morphine pelleted Swiss Webster mouse model assessed as decrease in paw tremors symptom at 1 mg/kg, sc and measured for 20 mins by withdrawal assay. The assay is classed as functional, organism-based. The essentials: as §2
The species named for assay [9] is Mus musculus. Description: Selectivity ratio, ratio of Ki for binding affinity to mouse kappa opioid receptor expressed in CHO cell membrane to Ki for binding affinity to mouse mu opioid receptor expressed in CHO cell membrane.
A short description of assay [10]: Selectivity ratio, ratio of Ki for binding affinity to human delta opioid receptor expressed in CHO cell membrane to Ki for binding affinity to mouse mu opioid receptor expressed in CHO cell membrane.
Assay [11] deals with Mus musculus. Description: Antinociceptive activity in Swiss Webster mouse assessed as inhibition of morphine induced latency to tail withdrawal at 10 mg/kg, sc preincubated for 5 mins followed by morphine addition and measured after 20 mins by warm water tail immersion assay. It counts as functional, organism-based. Conditions: time 25.0 min. In short, it runs like this: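 Male Swiss-Webster mice (n = 5). Compound is given s.c. at time 0 (10 mg/kg in the single-dose screen, a dose range for AD50), and morphine 10 mg/kg follows 5 min later. Tail flick is tested in 56 ± 0.1 °C water 20 min after morphine and scored as % MPE. Saline and morphine alone are the controls.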

Take `Cc1c[nH]c2c(C(=O)N[C@@H]3CC[C@@]4(O)[C@H]5Cc6ccc(O)c7c6[C@@]4(CCN5CC4CC4)[C@H]3O7)cccc12`: in assay [1], the result was Active. Besides, the results for the inhibition constant Ki in assay [2] and in [3] were 0.46 nM and 1.01 nM, respectively. Further, the 50% effective concentration (EC50) in assay [4] is 1.22 nM. The maximal effect (Emax) in [5] (filed as modulator) is 44%.

For the compound `C=CCN1CC[C@]23c4c5ccc(O)c4O[C@H]2C(=O)CC[C@@]3(O)[C@H]1C5`, the result in assay [6], in [7] and in assay [8] was Active.

Consider `O=C(N[C@@H]1CC[C@@]2(O)[C@H]3Cc4ccc(O)c5c4[C@@]2(CCN3CC2CC2)[C@H]1O5)c1cccc2c(Cl)c[nH]c12`, for which, in [1], the outcome was Active. In assay [2], the Ki is 0.62 nM. Further, the Ratio Ki in assay [9] was found to be 0.5; in [10] it was 7.2. Also, in [4], the EC50 worked out at 1.05 nM. In addition, in [5] (filed as modulator), the Emax turned out to be 59.5%.

Consider `O=C(N[C@@H]1CC[C@@]2(O)[C@H]3Cc4ccc(O)c5c4[C@@]2(CCN3CC2CC2)[C@H]1O5)c1cccc2c(-c3ccccc3)c[nH]c12`, for which the values for the Ki in [2] and in assay [3] were 1.46 nM and 26.1 nM, respectively. The values for the Ratio Ki in assay [9] and in [10] were 17.9 and 33.8, respectively. For the same compound, in [4], the EC50 was found to be 1.78 nM. For the same compound, the Emax in [5] is 8.47%. For the same compound, the outcome in [11] was inactive.

`O=Cc1c[nH]c2c(C(=O)N[C@@H]3CC[C@@]4(O)[C@H]5Cc6ccc(O)c7c6[C@@]4(CCN5CC4CC4)[C@H]3O7)cccc12`: the Ki in assay [2] is 0.69 nM; in [3] it was 4.03 nM. Also, the results for the Ratio Ki in assay [9] and in [10] were 5.8 and less than 35.1, respectively. For the same compound, the concentration for a half-maximal effect (EC50) in assay [4] was determined as 1.19 nM. The maximum response (Emax) in assay [5] came out at 21.3%. For the same compound, the result in assay [11] was inactive.

In the case of `CC(=O)Nc1c[nH]c2c(C(=O)N[C@H]3CC[C@@]4(O)[C@H]5Cc6ccc(O)c7c6[C@@]4(CCN5CC4CC4)[C@H]3O7)cccc12`, the inhibition constant Ki in [2] worked out at 0.23 nM; in assay [3], 2.1 nM. Moreover, the Ratio Ki in assay [9] turned out to be 9.4; in [10], 23. Moreover, the EC50 in assay [4] was 1.48 nM. Also, the Emax in [5] amounted to 9.97%. Besides, the outcome in [11] was inactive.

Consider `CC(C)c1c[nH]c2c(C(=O)N[C@H]3CC[C@@]4(O)[C@H]5Cc6ccc(O)c7c6[C@@]4(CCN5CC4CC4)[C@H]3O7)cccc12`, for which the Ki was 2.78 nM in [2] and 11 nM in [3]. The Ratio Ki in assay [9] was 4; in assay [10], 9.3. Also, the EC50 in assay [4] turned out to be 2.48 nM. Also, the Emax in [5] was 8.37%. Besides, in assay [11], the outcome was inactive.

On to `O=C(N[C@H]1CC[C@@]2(O)[C@H]3Cc4ccc(O)c5c4[C@@]2(CCN3CC2CC2)[C@H]1O5)c1cccc2c(C3CCCC3)c[nH]c12`, for which the inhibition constant Ki was determined as 2.66 nM in assay [2] and 21.1 nM in [3]. Moreover, the values for the Ratio Ki in assay [9] and in [10] were 7.9 and 10.6, respectively. In addition, the EC50 in assay [4] came to 2.05 nM. In addition, the Emax in [5] is 12.3%. Moreover, the result in [11] was inactive.

For `CC(=O)Nc1c[nH]c2c(C(=O)N[C@@H]3CC[C@@]4(O)[C@H]5Cc6ccc(O)c7c6[C@@]4(CCN5CC4CC4)[C@H]3O7)cccc12`, the Ki in assay [2] worked out at 0.27 nM; in [3], 6.52 nM. For the same compound, the Ratio Ki came to 24.4 in assay [9] and 116 in assay [10]. For the same compound, the half-maximal effective concentration (EC50) in assay [4] came out at 0.88 nM. For the same compound, the Emax in [5] is 8.84%. The outcome in [11] was inactive.

With `O=C(N[C@H]1CC[C@@]2(O)[C@H]3Cc4ccc(O)c5c4[C@@]2(CCN3CC2CC2)[C@H]1O5)c1cccc2c(Cl)c[nH]c12`, the Ki in assay [2] came out at 0.98 nM; in assay [3] it was 5.96 nM. Also, the Ratio Ki in [9] stood at 6.1; in assay [10], 37.9. In addition, the EC50 in assay [4] is 3.67 nM. Also, in [5], the maximum response (Emax) was 13.2%. For the same compound, the result in [11] was inactive.

As for `Cc1c[nH]c2c(C(=O)N[C@H]3CC[C@@]4(O)[C@H]5Cc6ccc(O)c7c6[C@@]4(CCN5CC4CC4)[C@H]3O7)cccc12`, the Ki was determined as 0.69 nM in assay [2] and 4.2 nM in assay [3]. In addition, the Ratio Ki in assay [9] worked out at 6.1; in assay [10], 20.1. The EC50 in assay [4] was found to be 2.68 nM. Also, the Emax in [5] came to 15.7%. Moreover, the outcome in [11] was Active.

`O=C(N[C@@H]1CC[C@@]2(O)[C@H]3Cc4ccc(O)c5c4[C@@]2(CCN3CC2CC2)[C@H]1O5)c1cccc2cc(-c3ccccc3)[nH]c12`: the results for the inhibitory constant (Ki) in [2] and in [3] were 3.26 nM and 1.14 nM, respectively. In addition, the Ratio Ki was determined as 0.4 in assay [9] and 7.3 in assay [10]. Further, the half-maximal effective concentration (EC50) in [4] came to 5.44 nM. In [5], the Emax worked out at 10.2%. The outcome in [11] was inactive.

Take `N#Cc1c[nH]c2c(C(=O)N[C@@H]3CC[C@@]4(O)[C@H]5Cc6ccc(O)c7c6[C@@]4(CCN5CC4CC4)[C@H]3O7)cccc12`: the results for the Ki in assay [2] and in assay [3] were 0.38 nM and 1 nM, respectively. The values for the Ratio Ki in assay [9] and in assay [10] were 2.7 and 67.4, respectively. Moreover, in assay [4], the EC50 amounted to 3.07 nM. Further, the Emax in [5] was 38.8%. Besides, the outcome in assay [11] was inactive.

As for `O=C(N[C@H]1CC[C@@]2(O)[C@H]3Cc4ccc(O)c5c4[C@@]2(CCN3CC2CC2)[C@H]1O5)c1cccc2c(C3CCCCC3)c[nH]c12`, the results for the Ki in assay [2] and in assay [3] were 2.11 nM and 9.65 nM, respectively. For the same compound, the values for the Ratio Ki in assay [9] and in [10] were 4.6 and 8.9, respectively. Further, the EC50 in [4] was 2.62 nM. In assay [5], the Emax worked out at 20.5%. Also, the outcome in [11] was inactive.

Regarding `O=C(N[C@@H]1CC[C@@]2(O)[C@H]3Cc4ccc(O)c5c4[C@@]2(CCN3CC2CC2)[C@H]1O5)c1cccc2c([N+](=O)[O-])c[nH]c12`, in assay [1], the outcome was Active. Further, the inhibition constant (Ki) in assay [2] worked out at 0.54 nM; in assay [3], 0.8 nM. In addition, the values for the Ratio Ki in [9] and in assay [10] were 1.5 and 47.5, respectively. Moreover, the half-maximal effective concentration (EC50) in assay [4] was determined as 1.13 nM. Also, the maximal effect (Emax) in assay [5] (filed as modulator) was 60.9%.

In the case of `O=C(N[C@@H]1CC[C@@]2(O)[C@H]3Cc4ccc(O)c5c4[C@@]2(CCN3CC2CC2)[C@H]1O5)c1cccc2c(C3CCCCC3)c[nH]c12`, the inhibition constant Ki in assay [2] is 5.57 nM; in assay [3] it was 41.7 nM. For the same compound, the values for the Ratio Ki in assay [9] and in [10] were 7.5 and 11.5, respectively. Further, the concentration for a half-maximal effect (EC50) in assay [4] stood at 20.8 nM. In assay [5], the Emax stood at 6.23%. Moreover, the result in assay [11] was inactive.

By Ki is commonly meant the dissociation constant of the complex between target and ligand, obtained from inhibition or displacement. Usually EC50 stands for the concentration at which the effect is half-maximal. A word on the Emax: it is the greatest response seen or fitted, relative to the assay's reference.
